Laboratory results as given in article PMC8790739 (JACS Au, 2022).

Legend:
A. thaliana cotyledons [1] = assay: Evans blue viability assay, A. thaliana cotyledons; format: cell-based, Arabidopsis thaliana; conditions: 1 h, vacuum/compression infiltration, n = 4, Figure 2A, particularly dTat-Sar-EED5
O. sativa calli [2] = assay: Evans blue viability assay, O. sativa calli; format: cell-based, Oryza sativa; conditions: 1 h, vacuum/compression infiltration, n = 4, Figure 2A, particularly dTat-Sar-EED5
M. polymorpha sporelings [3] = assay: Evans blue viability assay, M. polymorpha sporelings; format: cell-based, Marchantia polymorpha; conditions: 1 h at 22 °C, n = 4, Figure 2A
Outline: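 Marchantia polymorpha sporelings (Tak-1 × Tak-2 cross, held 4 days in water) incubated with peptide for 1 h at 22 °C, then stained with Evans blue 150 μg/mL. Stained (dead) and unstained (live) cells counted; viability taken from live/dead ratio. Boiled sporelings (95 °C, 10 min) served as 100% dead. Four biological replicates, mean ± SE, Dunnett's T3 versus 0 μM.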

C. reinhardtii cells [4] = assay: Colony formation viability assay, C. reinhardtii; format: cell-based, Chlamydomonas reinhardtii; conditions: for Cell death in C. reinhardtii (colony formation assay): 2.5 μM peptide, 20 min in TAP medium with 40 mM sucrose, n = 3, Figure 2C
Outline: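 Log-phase Chlamydomonas reinhardtii wild-type cc125+ (2 days after subculture, grown in TAP at 23 °C under constant light) exposed to peptide (39 nM–2.5 μM) for 20 min in TAP with 40 mM sucrose. Cells washed, plated on TAP agar, colonies counted. Viability = colonies with peptide ÷ colonies without. Three biological replicates, mean ± SD.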

E. gracilis cells [5] = assay: Evans blue viability assay, E. gracilis; format: cell-based, Euglena gracilis; conditions: 9 nM–90 μM peptide, 3 h at 26 °C, n = 3, Figure 2C
Outline: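 Euglena gracilis was grown in CM medium pH 3.5 (26 °C, 100 rpm) to OD730 0.23, then incubated with peptide (9 nM–90 μM) for 3 h at 26 °C. Cells pelleted and stained with Evans blue 150 μg/mL for 20 min, washed three times, then live and dead cells counted microscopically. Viability = live/dead ratio relative to untreated cells. Three biological replicates, mean ± SD.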

tobacco BY-2 cells = assay: Peptide-mediated Citrine transduction; format: cell-based, Nicotiana tabacum; conditions: for Citrine internalization into BY-2 cells at lower peptide concentrations: 9 nM–9 μM peptide (low concentrations), Figure S2; for Citrine fluorescence in the nuclei of BY-2 cells: 1 h incubation
Outline: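 Exponentially growing BY-2 cells (OD600 0.5) mixed in a glass-bottom dish with Citrine plus peptide, or with individual peptide domains as controls, for 1 h at 26 °C. Citrine-only cells served as control. Uptake was imaged directly by confocal microscopy at Ex/Em 488/515–580 nm.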

C. reinhardtii cells [6] = assay: Peptide-mediated Citrine transduction; format: cell-based, Chlamydomonas reinhardtii; conditions: 156 nM peptide, Citrine 100 μg/mL, 20 min (b14 says 3 h), CLSM, Figure 2D
Outline: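 Log-phase Chlamydomonas cells suspended in TAP containing 156 nM peptide, 100 μg/mL Citrine and 40 mM sucrose, for 20 min. Cells washed and mounted on slides; Citrine-only cells served as control. Confocal imaging: Citrine at Ex/Em 488/520–550 nm, chlorophyll at 488/660–720 nm.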

E. gracilis cells [7] = assay: Peptide-mediated Citrine transduction; format: cell-based, Euglena gracilis; conditions: 9 μM peptide, Citrine 100 μg/mL, 3 h at 26 °C, CLSM, Figure 2D
Outline: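 Euglena suspension (OD730 0.23) exposed to Citrine with or without peptide in culture medium in a 96-well plate, 3 h at 26 °C, shaking at 100 rpm. Confocal imaging: Citrine at Ex/Em 488/520–550 nm, chlorophyll at 488/660–720 nm.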

[8] = test system: tobacco (Nicotiana tabacum) Bright Yellow-2 (BY-2) cells; assay: Evans blue cell viability assay, BY-2 cells; format: cell-based
A. thaliana cotyledons [9] = assay: Peptide-mediated Citrine transduction; format: cell-based, Arabidopsis thaliana; conditions: 90 μM peptide, Citrine 200 μg/mL, CLSM, Figure 2B
Outline: (§1)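 Col-0 cotyledons (seedlings 7–9 days) or Nipponbare calli (1 week on N6D, 30 °C, constant light) vacuum/compression-infiltrated with 200 μg/mL Citrine, with 90 μM peptide or alone as control. Incubation 1 h: cotyledons at 22 °C, calli at 30 °C. Washed twice with 1/2 MS plus 1% sucrose; confocal imaging at Ex/Em 488/515–560 nm.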

O. sativa calli [10] = assay: Peptide-mediated Citrine transduction; format: cell-based, Oryza sativa; conditions: 90 μM peptide, Citrine 200 μg/mL, CLSM, Figure 2B
Outline: as §1

M. polymorpha sporelings [11] = assay: Peptide-mediated Citrine transduction; format: cell-based, Marchantia polymorpha; conditions: 90 μM peptide, Citrine 200 μg/mL, 1 h at 22 °C, CLSM, Figure 2B
Outline: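 Sporelings incubated 1 h at 22 °C in solution with 90 μM peptide and 200 μg/mL Citrine; Citrine alone served as control. Time-gated confocal detection (0.5–12.0 ns) at Ex/Em 510/546–566 nm.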

[12] = test system: A. thaliana root epidermal cells; assay: FM4-64 uptake into A. thaliana roots; format: cell-based, Arabidopsis thaliana; conditions: dTat-Sar-EED4 30 μM, FM4-64 10 μM, Figure 4B
Outline: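 Roots of Col-0 seedlings (7–9 days) pretreated 30 min at 25 °C in 1/2 MS with 0.6% v/v DMSO or 30 μM ES9-17. FM4-64 (10 μM) then added, ± peptide, for 30 min at 25 °C in the dark. Confocal imaging at Ex/Em 488/620–680 nm. Mean intensity of manually segmented whole cytoplasm was divided by that of the apical plasma membrane, for more than 100 cells from 8 roots.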

[13] = 90 μM peptide, Citrine 100 μg/mL, CLSM, Figure 1D

Substance | Concentrations at which toxic to A. thaliana cotyledons (A. thaliana cotyledons [1]) [µM] | Concentrations at which toxic to O. sativa calli (O. sativa calli [2]) [µM] | Cell death in M. polymorpha sporelings (M. polymorpha sporelings [3]) | Cell death in C. reinhardtii (colony formation assay) (C. reinhardtii cells [4]) | Cytotoxicity toward E. gracilis (E. gracilis cells [5]) | Citrine internalization into BY-2 cells at lower peptide concentrations (tobacco BY-2 cells; CLSM) | Citrine fluorescence in the nuclei of BY-2 cells (tobacco BY-2 cells; [13]) | further results
rrrqrrkkr-(Sar)6-GFWFG [dTat-Sar-EED5] | ≥ 90 | ≥ 90 | did not cause severe cell death | induced severe cell death | Neither peptide exhibited cytotoxicity | negligible Citrine uptake | detected Citrine fluorescence in the nuclei of some cells | Citrine internalization into C. reinhardtii (C. reinhardtii cells [6]): Citrine was internalized; Citrine internalization into E. gracilis (E. gracilis cells [7]): Citrine was internalized
rrrqrrkkr-(Sar)6-GWWG [dTat-Sar-EED4] | ≥ 90 | ≥ 90 | did not cause severe cell death | induced severe cell death | Neither peptide exhibited cytotoxicity | no Citrine internalization was observed | detected Citrine fluorescence in the nuclei of some cells | Cytotoxicity to BY-2 cells after prolonged treatment ([8]; 90 μM for up to 48 h, n = 3, Figure S1): did not result in significant cytotoxicity; Toxicity to BY-2 cells compared between the two peptides ([8]; 1 h treatment, 9 μM to 9 mM, Figure 1B): less toxic than dTat-Sar-EED5; Toxicity to C. reinhardtii cells compared between the two peptides (C. reinhardtii cells [4]; concentrations of 156 nM or more, 20 min, colony formation assay, Figure 2C): slightly more toxic; Citrine internalization into BY-2 cells, time-lapse CLSM (tobacco BY-2 cells; 90 μM peptide, Citrine 100 μg/mL, Figure 1C, Movies S1, S2): rapid internalization of Citrine into BY-2 cells within a few minutes; Transfer of Citrine to the nucleus in A. thaliana cotyledon cells (A. thaliana cotyledons [9]; 1 h): appeared to be transferred to the nucleus; Citrine internalization into A. thaliana cotyledons (A. thaliana cotyledons [9]; 1 h at 22 °C): Citrine internalization was observed; Transfer of Citrine to the nucleus in O. sativa calli (O. sativa calli [10]; 1 h): such behavior was not detected; Citrine internalization into O. sativa calli (O. sativa calli [10]; 1 h at 30 °C): Citrine internalization was observed; Citrine internalization into M. polymorpha sporelings (M. polymorpha sporelings [11]): Citrine internalization was observed; Enhancement of FM4-64 uptake, DMSO-treated samples ([12]; DMSO 0.6% v/v): slight; Enhancement of FM4-64 uptake, ES9-17-treated samples ([12]; ES9-17 30 μM): more pronounced
(Sar)6-GFWFG [Sar-EED5] | – | – | – | – | – | – | – | Citrine uptake by BY-2 cells with individual peptide domains (tobacco BY-2 cells; 90 μM of each peptide domain, 1 h, Citrine 100 μg/mL, CLSM, Figure 1D): did not show Citrine uptake
